# Results: paper PMC3187937 (Biochemistry, 2011)
# Values joined by “and” are separate entries in the source; they are usually repeats but may differ in a detail not shown here. Equal values may be shown once. Read-outs that look alike come from different tables or passages of the source.
# Legend:
# [1] = target: T1, R. capsulatus wild-type cyt bc1 (Rhodobacter capsulatus, UniProt D5ANZ3); experiment: Michaelis-Menten kinetics of DBH2:cyt c reductase, wild-type enzyme; format: biochemical; conditions: DBH2 as substrate
# T1 sequence (D5ANZ3 1-437): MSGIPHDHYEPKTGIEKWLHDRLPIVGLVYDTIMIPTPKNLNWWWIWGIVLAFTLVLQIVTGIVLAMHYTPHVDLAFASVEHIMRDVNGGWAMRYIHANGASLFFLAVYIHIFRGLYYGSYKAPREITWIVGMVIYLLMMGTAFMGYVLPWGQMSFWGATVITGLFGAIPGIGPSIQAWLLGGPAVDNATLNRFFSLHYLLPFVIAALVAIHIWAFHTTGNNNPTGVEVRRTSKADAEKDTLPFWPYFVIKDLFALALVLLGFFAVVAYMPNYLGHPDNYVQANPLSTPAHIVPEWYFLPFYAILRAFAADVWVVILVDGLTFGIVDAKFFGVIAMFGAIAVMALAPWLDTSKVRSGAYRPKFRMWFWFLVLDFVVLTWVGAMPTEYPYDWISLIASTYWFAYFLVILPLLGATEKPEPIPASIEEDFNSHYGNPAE
# T1 sequence (D5ANZ2 1-191 partner): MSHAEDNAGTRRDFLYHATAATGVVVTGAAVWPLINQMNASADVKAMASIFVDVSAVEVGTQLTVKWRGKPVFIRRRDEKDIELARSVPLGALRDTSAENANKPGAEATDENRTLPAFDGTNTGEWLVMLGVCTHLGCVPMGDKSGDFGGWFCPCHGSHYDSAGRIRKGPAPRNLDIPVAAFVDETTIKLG
# T1 sequence (D5ANZ4 22-279 partner): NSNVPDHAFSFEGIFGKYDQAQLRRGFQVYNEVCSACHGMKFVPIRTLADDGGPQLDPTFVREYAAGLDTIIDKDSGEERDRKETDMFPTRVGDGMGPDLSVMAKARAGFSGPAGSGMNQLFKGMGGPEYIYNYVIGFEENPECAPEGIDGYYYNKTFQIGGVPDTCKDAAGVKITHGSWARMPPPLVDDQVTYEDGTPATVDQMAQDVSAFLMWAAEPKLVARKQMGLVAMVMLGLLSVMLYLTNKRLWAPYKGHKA
# Summary of the method: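 Enzyme purified by DDM solubilisation of chromatophore membranes from respiratory-grown cells, then DEAE and Sephacryl S400 chromatography. Assay: 2.3 nM enzyme with 40 μM horse heart cyt c, 2 mM KCN and 0.1 g/L DDM in 50 mM sodium phosphate pH 7.4, stirred at 20 °C. DBH₂ in DMSO was varied from 0.5 to 40 μM. Initial cyt c reduction rate read at 550 nm over 1 min. Km and Vmax came from double-reciprocal plots and Michaelis-Menten fitting.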
# [2] = target: R. capsulatus E295V mutant cyt bc1 (Rhodobacter capsulatus, UniProt D5ANZ3, E295V); experiment: Michaelis-Menten kinetics of DBH2:cyt c reductase, E295V mutant enzyme; format: biochemical; conditions: DBH2 as substrate
# [3] = target: T2, purified R. capsulatus wild-type cyt bc1 (Rhodobacter capsulatus, UniProt D5ANZ3); experiment: Zn^2+ inhibition kinetics of DBH2:cyt c reductase activity, wild-type enzyme; format: biochemical; conditions: 40 mM Tris-HCl buffer pH 7.5, single homogeneous inhibition site fit, free Zn^2+
# T2 sequence (D5ANZ3 1-437): T1 sequence (D5ANZ3 1-437)
# T2 sequence (D5ANZ2 1-191 partner): T1 sequence (D5ANZ2 1-191 partner)
# T2 sequence (D5ANZ4 22-279 partner): T1 sequence (D5ANZ4 22-279 partner)
# [4] = target: purified R. capsulatus cyt b E295V mutant cyt bc1 (Rhodobacter capsulatus, UniProt D5ANZ3, E295V); experiment: Zn^2+ inhibition kinetics of DBH2:cyt c reductase activity, E295V mutant enzyme; format: biochemical
# wild-type cyt bc1 = target: T3, wild-type cyt bc1 (Rhodobacter capsulatus, UniProt D5ANZ3); experiment: Isothermal titration calorimetry of Zn^2+ binding, wild-type enzyme
# T3 sequence (D5ANZ3 1-437): T1 sequence (D5ANZ3 1-437)
# T3 sequence (D5ANZ2 1-191 partner): T1 sequence (D5ANZ2 1-191 partner)
# T3 sequence (D5ANZ4 22-279 partner): T1 sequence (D5ANZ4 22-279 partner)
# E295V mutant cyt bc1 = E295V mutant cyt bc1 (Rhodobacter capsulatus, UniProt D5ANZ3, E295V); format: binding
# [5] = target: T4, hemes of R. capsulatus cyt bc1 (Rhodobacter capsulatus, UniProt D5ANZ3)
# T4 sequence (D5ANZ3 1-437): T1 sequence (D5ANZ3 1-437)
# T4 sequence (D5ANZ2 1-191 partner): T1 sequence (D5ANZ2 1-191 partner)
# T4 sequence (D5ANZ4 22-279 partner): T1 sequence (D5ANZ4 22-279 partner)
# bovine cyt bc1 [6] = conditions: cited from earlier work
# bovine cyt bc1 [7] = conditions: cited from earlier work; remark: listed apart in the source
# chicken cyt bc1 = conditions: avian; ref [25]; cited from earlier work
# [8] = E295V, blind fit, two-site model
# R. capsulatus E295V mutant cyt bc1, sequence (D5ANZ3 whole entry E295V, one chain of several): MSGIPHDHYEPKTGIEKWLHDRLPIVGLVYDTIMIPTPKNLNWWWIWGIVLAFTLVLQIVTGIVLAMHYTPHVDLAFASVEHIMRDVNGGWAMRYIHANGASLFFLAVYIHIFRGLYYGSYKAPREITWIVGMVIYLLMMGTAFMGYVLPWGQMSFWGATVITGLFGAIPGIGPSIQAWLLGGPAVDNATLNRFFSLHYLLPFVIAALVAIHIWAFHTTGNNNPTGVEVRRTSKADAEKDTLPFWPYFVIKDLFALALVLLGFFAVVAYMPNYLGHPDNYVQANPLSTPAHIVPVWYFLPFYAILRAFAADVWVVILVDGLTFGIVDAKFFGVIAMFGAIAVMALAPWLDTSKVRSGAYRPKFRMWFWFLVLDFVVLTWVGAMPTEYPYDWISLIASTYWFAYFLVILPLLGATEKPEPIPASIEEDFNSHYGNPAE
# E295V mutant cyt bc1, sequence (D5ANZ3 whole entry E295V, one chain of several): as above
# purified R. capsulatus cyt b E295V mutant cyt bc1, sequence (D5ANZ3 whole entry E295V, one chain of several): as above
smiles,measurement,setting,value
"CCCCCCCCCCc1c(C)c(O)c(OC)c(OC)c1O [DBH2, Decylbenzohydroquinone]",Kcat,[1],85.2 ± 13.1 s⁻¹
same,Vmax,[1],42.4 µmol/min/mg and 42.4 ± 0.8 µmol/min/mg
same,Km,[1]; purified enzyme,4.9 ± 0.2 µM
same,Vmax of E295V relative to wild type (fold lower),[2]; steady-state,4 fold
same,Kcat,[2]; E295V,34.3 ± 4.5 s⁻¹
same,Vmax,[2]; E295V,10.6 ± 0.4 µmol/min/mg
same,Km,"[2]; E295V, purified enzyme",3.1 ± 0.4 µM
[Zn+2] [Zn^2+],Ki,[3],900 nM
same,Ki,"[4]; 40 mM Tris-HCl buffer pH 7.5, single site fit, free Zn^2+",2600 nM
same,residual activity,[4]; [Zn^2+] > 0.2 mM,30%
same,ΔH1,wild-type cyt bc1; high affinity site,-5.6 ± 0.2 kcal/mol
same,ΔH2,wild-type cyt bc1; lower affinity sites,-1.4 ± 0.2 kcal/mol
same,Kd,"wild-type cyt bc1; read-out: KD1 (high affinity site), two-site model",500 ± 70 nM
same,Kd,"wild-type cyt bc1; read-out: KD2 (lower affinity sites), two-site model",6800 ± 900 nM
same,Kd,"wild-type cyt bc1; read-out: KD (high affinity site), two-site model",500 nM
same,Kd,"wild-type cyt bc1; read-out: KD (lower affinity sites), two-site model",6800 nM
same,"n1, stoichiometry of high affinity site",wild-type cyt bc1; sites per protein complex,1.13 ± 0.03
same,"n2, number of lower affinity binding sites",wild-type cyt bc1; sites per protein complex,3.7 ± 0.2
same,n1,E295V mutant cyt bc1; [8],1.97 ± 0.08
same,"n2, low affinity binding sites per cyt bc1",E295V mutant cyt bc1; [8],7.1 ± 0.3
same,ΔH1,E295V mutant cyt bc1; [8],-9.9 ± 0.7 kcal/mol
same,ΔH2,E295V mutant cyt bc1; [8],-2.6 ± 0.3 kcal/mol
same,"n2, number of low affinity sites","E295V mutant cyt bc1; E295V, n1 = 1 fixed",9.1 ± 0.5
same,ΔH1,"E295V mutant cyt bc1; E295V, n1 = 1 fixed",-28 ± 4 kcal/mol
same,ΔH2,"E295V mutant cyt bc1; E295V, n1 = 1 fixed",-0.9 ± 0.5 kcal/mol
same,Kd,"E295V mutant cyt bc1; read-out: KD1 (high affinity site), E295V, two-site model with n1 = 1 fixed",1000 ± 360 nM
same,Kd,"E295V mutant cyt bc1; read-out: KD2 (low affinity sites), E295V, n1 = 1 fixed",3500 ± 1600 nM
same,Kd,"E295V mutant cyt bc1; read-out: KD2, E295V, blind fit, two-site model",5810 ± 1220 nM
same,change of KD1 of high affinity site in E295V compared to wild type,E295V mutant cyt bc1; unitary stoichiometry assumed,increase by a factor of two
same,effect on midpoint potentials of the b-type hemes,"[5]; wild type, 200 μM Zn^2+, oxidative titration, pH 8.0",does not significantly affect
same,effect on oxidation rate,"[5]; with Zn^2+ added, +500 mV vs SHE",remained unaffected
same,time to fully reduced samples after application of the reducing potential,"[5]; with Zn^2+ added, −500 mV vs SHE, within 7 minutes without Zn^2+",10 min
same,Ki,"bovine cyt bc1 [6]; pH 7.0, ref [39]",100 nM
same,Complete inhibition (Zn^2+ concentration),bovine cyt bc1 [6]; ref [39],[Zn^2+] > 5 μM
same,Kd,"bovine cyt bc1 [7]; pH 7.0, first value of cell, ref [39]",100 nM
same,Kd,"bovine cyt bc1 [7]; read-out: KD (second value), second value of cell, ref [39]",> 2000 nM
same,Ki,chicken cyt bc1,3000 nM
